By residual activity is commonly meant the share of the control activity or signal that is left under treatment.

The source of these data is ChEMBL document CHEMBL4145471, “New 1,5 and 2,5-disubstituted tetrazoles-dependent activity towards surface barrier of Candida albicans” (Eur J Med Chem, 2018).

Assay [1] deals with Candida albicans. As to the kind of experiment: Synergistic antifungal activity against Candida albicans ATCC 90028 at 80 ug/ml after 48 hrs in presence of 10 ug/ml fluconazol by checkerboard assay relative to control. The class given is functional. Summed up:
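Checkerboard in C. albicans ATCC 90028, inoculum prepared per CLSI M27-A3 in RPMI. Fluconazole serially diluted 80-1.25 µg/mL across the plate against the partner compound at 80-1.25 µg/mL final. Incubated 48 h at 35°C. Metabolic activity read by XTT reduction at 475 nm (660 nm reference), given as % of the untreated growth control.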

Assay [2] concerns Candida albicans. Kind of assay: Antifungal activity against Candida albicans ATCC 90028 at 2 ug/ml after 48 hrs relative to control. The format is functional. Summed up:
(§1)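 Planktonic broth microdilution per M27-A3 in MOPS-buffered RPMI 1640 (pH 7.0), final inoculum 1.8×10^3 cells/mL, compounds 0.0313–16 µg/mL from 1600 µg/mL stocks in ethanol or DMSO. Incubated at 35°C without agitation; OD405 read at 18 and 48 h. % inhibition was derived from test, sterility (no inoculum) and solvent growth-control wells. Amphotericin B at 0.5 µg/mL served as the 100% control.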

The test system of assay [3] is Candida albicans. Kind of assay: Antifungal activity against Candida albicans ATCC 90028 assessed as metabolic activity at 20 ug/ml after 48 hrs in presence of 2.5 ug/ml fluconazol by XTT assay relative to control. (In general: Tetrazolium dyes change colour on reduction, which living cells bring about.)
In assay [4] the test system is Candida albicans. Kind of assay: Antifungal activity against Candida albicans ATCC 90028 assessed as inhibition of metabolic activity at 1.25 ug/ml after 48 hrs in presence of 10 ug/ml fluconazol by XTT assay relative to control. The format is functional. To be noted: values are per cent of control. The procedure, abridged: (§2)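 Checkerboard against strain ATCC 90028, inoculum per M27-A3: fluconazole 80-1.25 µg/mL on one axis, tetrazole 80-1.25 µg/mL on the other. Plates at 35°C for 48 h, then XTT metabolic reduction read at 475 nm (660 nm reference). Activity is the drop in mean absorbance against untreated growth control. FICs and their summed FIC index are taken at 50% reduction in metabolic activity.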

In assay [5] the test system is Candida albicans. Kind of assay: Antifungal activity against Candida albicans ATCC 90028 assessed as inhibition of metabolic activity at 1.25 ug/ml after 48 hrs in presence of 2.5 ug/ml fluconazol by XTT assay relative to control. The format is functional. To be noted: values are per cent of control. The procedure, abridged: (§3)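 C. albicans ATCC 90028 in checkerboard: fluconazole serial dilutions (80-1.25 µg/mL) crossed with tetrazole (80-1.25 µg/mL final), M27-A3 inoculum in RPMI 1640, 35°C for 48 h. Metabolic activity measured by XTT reduction, read at 475 nm (660 nm reference). Activity expressed relative to untreated growth control absorbance.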

Assay [6] relates to Candida albicans. As to the kind of experiment: Antifungal activity against Candida albicans ATCC 90028 assessed as metabolic activity at 10 ug/ml after 48 hrs in presence of 80 ug/ml fluconazol by XTT assay relative to control.
Assay [7] has as its system Candida albicans. As to the kind of experiment: Antifungal activity against Candida albicans ATCC 90028 assessed as inhibition of metabolic activity at 2.5 ug/ml after 48 hrs in presence of 10 ug/ml fluconazol by XTT assay relative to control. The format is functional. As to conditions: values are per cent of control. The procedure, abridged: as §3
Assay [8] relates to Candida albicans. As to the kind of experiment: Antifungal activity against Candida albicans ATCC 90028 assessed as inhibition of metabolic activity at 2.5 ug/ml after 48 hrs in presence of 40 ug/ml fluconazol by XTT assay relative to control. The format is functional. As to conditions: values are per cent of control. The procedure, abridged:
as §3

Assay [9] has as its system Candida albicans. Kind of assay: Antifungal activity against Candida albicans ATCC 90028 assessed as inhibition of metabolic activity at 2.5 ug/ml after 48 hrs in presence of 20 ug/ml fluconazol by XTT assay relative to control. The format is functional. As to conditions: values are per cent of control. The procedure, abridged: as §3
Assay [10] concerns Candida albicans. As to the kind of experiment: Synergistic antifungal activity against Candida albicans ATCC 90028 at 10 ug/ml after 48 hrs in presence of 5 ug/ml fluconazol by checkerboard assay relative to control. The format is functional. The procedure, abridged:
(§4)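 Checkerboard per M27-A3 against ATCC 90028: fluconazole at 80–1.25 µg/mL horizontally and partner compound at 80–1.25 µg/mL vertically, 100 µL yeast inoculum per well, 35°C for 48 h. After 48 h, metabolic activity was measured by XTT reduction at 475 nm (660 nm reference) relative to untreated growth control. FIC index is the sum of the FICs; <1 was defined as synergism and >1 as antagonism.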

Assay [11] deals with Candida albicans. As to the kind of experiment: Antifungal activity against Candida albicans ATCC 90028 assessed as inhibition of metabolic activity at 2.5 ug/ml after 48 hrs in presence of 5 ug/ml fluconazol by XTT assay relative to control. The class given is functional. As to conditions: values are per cent of control. Summed up:
as §3

The test system of assay [12] is Candida albicans. As to the kind of experiment: Antifungal activity against Candida albicans ATCC 90028 assessed as metabolic activity at 20 ug/ml after 48 hrs in presence of 1.25 ug/ml fluconazol by XTT assay relative to control.
In assay [13] the test system is Candida albicans. Kind of assay: Antifungal activity against Candida albicans ATCC 90028 assessed as metabolic activity at 40 ug/ml after 48 hrs in presence of 2.5 ug/ml fluconazol by XTT assay relative to control.
Assay [14] concerns Candida albicans. Kind of assay: Antifungal activity against Candida albicans ATCC 90028 at 0.5 ug/ml after 48 hrs relative to control. The class given is functional. Summed up:
as §1

Assay [15] concerns Candida albicans. As to the kind of experiment: Antifungal activity against Candida albicans ATCC 90028 at 0.25 ug/ml after 48 hrs relative to control. The format is functional. Summed up: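 Fluconazole (water stock, diluted in RPMI 1640) tested by CLSI M27-A3 broth microdilution against C. albicans ATCC 90028. Inoculum 1.8×10^3 cells/mL in RPMI 1640 buffered with MOPS, pH 7.0. Incubation at 35°C without agitation, read at 18 and 48 h. Growth by OD405 and visually; inhibition % calculated against solvent growth-control wells after subtracting sterility-control wells.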

Assay [16] relates to Candida albicans. Kind of assay: Synergistic antifungal activity against Candida albicans ATCC 90028 at 2.5 ug/ml after 48 hrs in presence of 20 ug/ml fluconazol by checkerboard assay relative to control. The class given is functional. The procedure, abridged: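 Checkerboard microdilution (M27-A3) on C. albicans ATCC 90028 in RPMI 1640: fluconazole (80-1.25 µg/mL) crossed with tetrazole (80-1.25 µg/mL final), incubated at 35°C for 48 h. Growth by OD405 at 18 and 48 h, endpoint taken as 100% inhibition. FIC index = sum of the two agents' FICs; <1 synergism, >1 antagonism.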

Assay [17] relates to Candida albicans. Kind of assay: Antifungal activity against Candida albicans ATCC 90028 assessed as metabolic activity at 80 ug/ml after 48 hrs in presence of 5 ug/ml fluconazol by XTT assay relative to control.
For assay [18], the system named is Candida albicans. Kind of assay: Synergistic antifungal activity against Candida albicans ATCC 90028 at 10 ug/ml after 48 hrs in presence of 20 ug/ml fluconazol by checkerboard assay relative to control. The format is functional. Summed up:
as §4

The subject of assay [19] is Candida albicans. As to the kind of experiment: Antifungal activity against Candida albicans ATCC 90028 assessed as inhibition of metabolic activity at 5 ug/ml after 48 hrs in presence of 10 ug/ml fluconazol by XTT assay relative to control. To be noted: values are per cent of control. The format is functional. The procedure, abridged: as §2

Turning to `CCOC(=O)CCn1nnc(-c2ccccc2)n1`, the “growth inhibition (GI)” value with Candida albicans [1] was determined as 99.84%; with Candida albicans [10], 98.97%; in the assay with Candida albicans [16] it was 99.52%; with Candida albicans [18], 99.46%. The Activity amounted to 99.7% in the assay on Candida albicans [2], 99.31% in the assay with Candida albicans [14] and 98.7% in the assay on Candida albicans [15]. Besides, the Metabolic activity is given as 80.61% in the assay with Candida albicans [3]; 77.26% in the assay with Candida albicans [6]; 90.68% with Candida albicans [12]; 61.61% in the assay on Candida albicans [13]; 100% in the assay with Candida albicans [17]. For the same compound, the residual activity is 74.44% with Candida albicans [4]; 75.73% in the assay on Candida albicans [5]; 71.01% with Candida albicans [7]; 92.82% in the assay with Candida albicans [8]; 67.39% with Candida albicans [9]; 95.38% in the assay with Candida albicans [11]. The residual activity in the assay on Candida albicans [19] worked out at 69.35%.
Take `ClCCCn1nnnc1-c1ccccc1Cl`: the “growth inhibition (GI)” value in the assay with Candida albicans [1] is on record as 99.78%; in the assay with Candida albicans [10], 98.9%; with Candida albicans [16], 99.53%; in the assay with Candida albicans [18], 99.61%. For the same compound, the Activity in the assay with Candida albicans [2] stood at 99.14%; in the assay with Candida albicans [14], 99.22%; in the assay on Candida albicans [15], 99.62%. The Metabolic activity with Candida albicans [3] is reported as 81.5%; in the assay on Candida albicans [6] it was 80.34%; in the assay on Candida albicans [12], 0%; in the assay with Candida albicans [13], 75.66%; in the assay with Candida albicans [17], 100%. The residual activity with Candida albicans [4] was determined as 62.08%; in the assay with Candida albicans [5] it was 71.55%; in the assay with Candida albicans [7] it was 64.55%; with Candida albicans [8] it was 97.62%; with Candida albicans [9], 68.53%; in the assay on Candida albicans [11] it was 100%. For the same compound, in the assay with Candida albicans [19], the residual activity is 66.6%.
Turning to `Cc1ccc(-c2nnn(CCCN3CCOCC3)n2)cc1`, the “growth inhibition (GI)” value in the assay with Candida albicans [1] came to 99.8%; in the assay on Candida albicans [10], 98.12%; with Candida albicans [16], 98.82%; in the assay on Candida albicans [18], 98.99%. Further, the Activity in the assay on Candida albicans [2] is on record as 98.3%; in the assay on Candida albicans [14], 99.18%; with Candida albicans [15] it was 98.68%. Besides, the Metabolic activity in the assay with Candida albicans [3] turned out to be 71.88%; in the assay on Candida albicans [6], 89.3%; in the assay with Candida albicans [12], 76.07%; with Candida albicans [13] it was 26.03%; in the assay with Candida albicans [17], 100%. The residual activity is listed as 100% in the assay on Candida albicans [4]; 100% with Candida albicans [5]; 85.87% in the assay with Candida albicans [7]; 100% with Candida albicans [8]; 86.25% in the assay with Candida albicans [9]; 100% in the assay with Candida albicans [11]. For the same compound, in the assay on Candida albicans [19], the residual activity was 81.48%.
